Assay outcomes (PubChem BioAssay)
NS3 helicase inh – inhibitors of HCV NS3 helicase, primary screen, biochemical, Cy5 molecular beacon fluorescence; Hepatitis C virus NS3 helicase; NS3 helicase DNA unwinding; inhibition, % at 10.9 µM; actives 0.56% (n = 290,000); AID 1800, 2009;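 active means inhibition above the mean of all tested compounds plus 3 SD, set per campaign, cut at about 35% in these data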;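 further: 0% = DMSO wells and 100% = thioflavine S control wells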
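Material: hepatitis C virus NS3 helicase domain fragment enzyme; measured by: Cy5 fluorescence, 0 and 60 min reads; control set: DMSO and thioflavine S; incubation: 60 min unwinding reaction at 25 °C after ATP addition; read-out basis: % inhibition from 60/0 min fluorescence ratio, DMSO 0%, thioflavine S 100%; repeats: singlicate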
DNMT1 block – human DNMT1 methyltransferase inhibitors, primary screen, biochemical, molecular beacon, fluorescence, HinP1I cleavage, uHTS. inhibition (reported as % activation of signal), % at 10 µM. actives 0.83% (n = 360,000). AID 588458, 2011
CASP6 VEID inh – human caspase-6 inhibitors, primary screen, biochemical, VEID-R110 fluorescence, single point, set 2; P55212; purified caspase-6, Z-VEID-R110 cleavage fluorescence; inhibition, % at 12.5 µM; actives 0.53% (n = 350,000);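 active means mean inhibition across replicates at least about 35%, with every replicate also reaching that limit, limit read from the data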;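 further: 0% = median of neutral control wells and 100% = no fluorescence left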
Target sequence (P55212 24-179 limits assumed): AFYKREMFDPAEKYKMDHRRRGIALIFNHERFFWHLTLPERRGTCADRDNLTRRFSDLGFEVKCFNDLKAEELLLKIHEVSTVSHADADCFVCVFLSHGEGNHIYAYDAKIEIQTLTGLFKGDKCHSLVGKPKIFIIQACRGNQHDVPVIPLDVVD
Target sequence (P55212 194-293 limits assumed): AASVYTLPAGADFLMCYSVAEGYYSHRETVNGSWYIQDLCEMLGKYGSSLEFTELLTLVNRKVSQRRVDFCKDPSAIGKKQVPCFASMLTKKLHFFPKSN
NSD2 inh – NSD2 histone methyltransferase inhibitors, primary screen, biochemical, AlphaScreen, single concentration, set 2; actives 0.54% (n = 310,000); AID 743445, 2014; Histone-lysine N-methyltransferase NSD2 (Homo sapiens), O96028; NSD2 peptide methylation, 120 min; inhibition, % at 12.5 µM
DNMT1 interf DR – spectral interference with molecular beacon fluorescence, dose response, artefact control for DNMT1 inhibitor project, biochemical, fluorescent molecular beacon | spectral interference counter-screen | AID 602382, 2012 | 200 tested, under 10 active | shares compounds with DNMT1 block | IC50, µM; call rule not given here
DNMT1 confirm – DNMT1 methyltransferase inhibitor retest, confirmation, biochemical, molecular beacon, fluorescence, single concentration | shares compounds with DNMT1 block | DNMT1 molecular beacon HinP1I cleavage | inhibition, % at 10 µM | actives 8% (n = 2,300) | AID 602385, 2012;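 active means average inhibition of at least 30% in the single-concentration confirmation test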
DNMT1 interf – beacon fluorescence artifact counter-screen | shares compounds with DNMT1 block | DNMT1 molecular beacon spectral interference counterscreen, fluorescence 485/520 | activation (fluorescence interference), % at 10 µM | actives 1% (n = 2,300) | AID 602387;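 active means activation of at least 30% at 10 µM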;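 further: DNMT1 catalytic domain with a HinP1I cleavage step and a FAM/dabcyl DNA beacon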
An asterisk follows results filed as active; nt = not tested or not shown. The list is not random: actives were taken first. Their share in the collection is about 1.5%. Unless noted, no stated cut-off is given here; in the data, active means inhibition above about 50%; inactive means the rest.

SMILES	NS3 helicase inh	DNMT1 block	CASP6 VEID inh	NSD2 inh	DNMT1 confirm	DNMT1 interf	others
O=C(C[C@@H]1CC[C@@H]2[C@H](COC[C@@H](O)CN2C(=O)Nc2ccc(Cl)cc2)O1)NCCc1ccncc1	nt	nt	0.2	nt	nt	nt
CCN(C(=O)COC(=O)c1cc([N+](=O)[O-])ccc1N1CCOCC1)c1ccccc1	nt	-10.0	6.1	7.2	nt	nt
COc1ccccc1/C=C/C=N/NC(=O)c1ccccn1	0.7	3.3	-1.5	-1.7	nt	nt
CN(CC(=O)NC(=O)NCc1ccco1)Cc1nc2ccccc2c(=O)[nH]1	9.3	70.1*	nt	-1.3	3.7	2.5
CCc1nn(CC(=O)NCCCc2ccccc2)c(=O)c2cc3c(OC)cccc3n12	-9.4	48.9	0.1	-4.1	nt	nt
Cc1ccc(OCC(=O)Nc2ccc(-c3nc4ncccc4o3)cc2)c(C)c1	-1.4	54.9*	nt	3.2	3.7	3.8
Cc1cc(=O)[nH]c(SCC(=O)Nc2ccc(C(=O)O)cc2)n1	12.0	0.7	1.0	0.9	nt	nt
CO[C@@H]1CN(C)C(=O)c2cc(NC(=O)Nc3c(C)noc3C)ccc2OC[C@@H](C)N(CC2CC2)C[C@@H]1C	nt	nt	-3.2	nt	nt	nt
COc1ccc(C(=O)CC(=O)C(=O)Nc2ccccc2)cc1	21.1	-0.7	1.1	3.7	nt	nt
Cc1cccc(C)c1-n1nnnc1C(c1cc2ccccc2o1)N1CCN(C/C=C/c2ccccc2)CC1 (stereo not drawn)	nt	63.4*	-1.7	nt	5.5	8.4
O=C(O)c1cc(-c2cc(C(=O)O)c3ccccc3n2)nc2ccccc12	9.1	nt	nt	nt	nt	nt
O=C(O)Cc1c[nH]c2cccc(O)c12	31.9	74.3*	54.2*	nt	36.5*	-1.7	DNMT1 interf DR=>99
Cc1noc(C)c1NC(=O)N(C)C[C@@H]1Oc2ccc(NS(=O)(=O)c3cn(C)cn3)cc2C(=O)N([C@H](C)CO)C[C@H]1C	nt	nt	-1.8	nt	nt	nt
O=C(O)C[C@H]1CC[C@H](NC(=O)Nc2ccccc2)[C@H](CO)O1	nt	nt	-5.5	nt	nt	nt
COc1cc(/C=c2\sc3nc(-c4ccncc4)nn3c2=O)ccc1OC(C)=O	5.8	nt	nt	nt	nt	nt
Cc1oc2c(c1C(=O)c1ccc(Cl)cc1)C(=O)C(=O)c1ccccc1-2	15.9	73.9*	nt	7.2	21.1	-8.5	DNMT1 interf DR=>99
CN(Cc1ccccc1)c1ccc(C(CC(N)=O)NC(=O)Cc2ccc(Br)cc2)cc1[N+](=O)[O-] (stereo not drawn)	nt	80.2*	0.5	nt	-3.9	-4.1
Cc1ccc(NC(=O)c2nc[nH]c2C(=O)NCCCNC(=O)c2[nH]cnc2C(=O)Nc2ccc(C)cc2)cc1	nt	59.4*	-3.2	nt	8.3	0.4
CC(=O)OCCn1c2nc(=O)[nH]c(=O)c-2nc2cc(C)c(C)cc21	-41.6	192.3*	-6.6	4.8	139.6*	134.4*
Cc1ccc(C(=O)NN2CC(O)=C(c3nc(-c4cccc([N+](=O)[O-])c4)cs3)C2=N)cc1	2.7	79.5*	0.7	0.2	38.9*	-1.9	DNMT1 interf DR=>99
O=C(COC(=O)/C=C/c1cccc(C(F)(F)F)c1)NC(c1ccccc1)c1ccccc1	-4.2	56.1*	nt	-3.1	0.1	2.6
Cc1cc2ccccn2c1C(=O)c1cccc([N+](=O)[O-])c1	4.9	-1.4	-1.9	-1.9	nt	nt
COc1ccc(-c2csc(Nc3ccc(S(N)(=O)=O)cc3)n2)cc1OC	-27.9	63.3*	4.4	-1.8	3.9	14.2
CCCCCNc1nc(N2CCCC2)c2c(c1C#N)CCN(C)C2	-70.9	-3.2	nt	36.7	nt	nt
COc1ccc(Cn2c(-c3ccco3)nc3oc4cc(OC)ccc4c(=O)c3c2=O)cc1	10.2	61.3*	nt	nt	14.9	-5.7
CCOC(=O)/C(C#N)=C/c1ccc(OCC(=O)Nc2ccc(OC)cc2)c(OC)c1	2.1	-15.1	nt	0.4	nt	nt
O=C(Cn1c(=O)n(Cc2ccco2)c(=O)c2c3c(sc21)CCCCC3)c1ccccc1	25.7	71.7*	24.6	1.0	2.2	2.5
